Bioassay records from PubChem BioAssay.
ATG4B inhibitor: ATG4B protease inhibitors, primary screen, biochemical, fluorescence, uHTS; ATG4B cleavage of LC3-PLA2, NBD-HPC fluorescence, 1 h; AID 504462, 2011; actives 0.51% (n = 340,000); inhibition, % at 8.33 µM; Cysteine protease ATG4B (Homo sapiens), Q9Y4P1; in the data active means inhibition above about 40%
Target sequence (Q9Y4P1 whole entry, looked up): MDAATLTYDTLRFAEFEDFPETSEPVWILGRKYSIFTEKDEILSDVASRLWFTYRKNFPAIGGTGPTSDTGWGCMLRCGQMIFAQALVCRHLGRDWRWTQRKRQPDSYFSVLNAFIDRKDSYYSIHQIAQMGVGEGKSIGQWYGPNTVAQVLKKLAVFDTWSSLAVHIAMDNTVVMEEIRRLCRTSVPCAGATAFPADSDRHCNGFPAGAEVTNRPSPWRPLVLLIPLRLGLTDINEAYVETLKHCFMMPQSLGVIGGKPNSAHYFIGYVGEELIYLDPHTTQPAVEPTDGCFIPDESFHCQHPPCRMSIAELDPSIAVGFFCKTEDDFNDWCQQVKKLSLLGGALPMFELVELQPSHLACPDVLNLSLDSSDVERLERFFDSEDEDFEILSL
GRIN3A LBD mod: binders of NR3A ligand-binding domain, primary screen, biophysical, differential scanning fluorimetry, uHTS; NR3A LBD differential scanning fluorimetry, Tm shift; 0% = protein alone, 100% = glycine-bound protein; Tm shift relative to glycine control, % at 25 µM; actives 2.5% (n = 340,000); AID 1259313, 2017;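 active means melting temperature shift of at least 10% of the positive control shift, at one fixed dose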
NadD inh: inhibitors of S. aureus NadD, primary screen, biochemical, colorimetric, uHTS. Nicotinate-nucleotide adenylyltransferase NadD (Staphylococcus aureus N315). purified NadD enzyme, colorimetric absorbance read-out. inhibition, % at 20 µM. actives 0.78% (n = 360,000); in the data active means inhibition above about 26%
SENP1 FRET inh: human SENP1 catalytic domain inhibitors, primary screen, biochemical, FRET, uHTS; recombinant SENP1 catalytic domain, CyPet-SUMO1-YPet FRET cleavage; inhibition, % at 10 µM; actives 0.21% (n = 360,000);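 active means inhibition at least 30% at 10 µM, raw YFP signal under a set limit, fluorescence ratio 0.5 to 1.5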;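 further: 0% = enzyme with DMSO and 100% = no enzyme wells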
Target sequence (Q9P0U3 419-644 limits assumed): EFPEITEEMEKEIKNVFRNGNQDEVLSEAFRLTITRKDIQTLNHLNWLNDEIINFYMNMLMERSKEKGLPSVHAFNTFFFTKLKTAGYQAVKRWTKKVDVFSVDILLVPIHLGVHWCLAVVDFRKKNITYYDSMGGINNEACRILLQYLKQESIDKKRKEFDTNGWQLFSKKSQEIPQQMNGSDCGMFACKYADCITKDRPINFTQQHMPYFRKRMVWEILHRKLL
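Material – human SENP1 catalytic domain · Input – SENP1 enzyme, 20 pM final · Compound dosing – single concentration of 10 µM compound, 0.5% DMSO final · Timing – enzyme reaction for 50 min at room temperature, dark · Measured by – FRET fluorescence in CFP and YFP emission channels · Control set – no-enzyme wells low, DMSO-plus-enzyme wells high control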
UCH37 inh: inhibitors of human UCH37 deubiquitinase, primary screen, biochemical, Ub-AMC cleavage, fluorescence; actives 0.33% (n = 330,000); purified proteasome/UCH37; Ubiquitin carboxyl-terminal hydrolase isozyme L5 (Homo sapiens), Q9Y5K5; AID 588478, 2011; inhibition, % (concentration not given with the values);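 active means mean inhibition over replicate wells above about 20%, limit read from the data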;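 further: 0% = compound-free wells with enzyme and 100% = wells lacking proteasome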
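Assay system: Proteasome-bound UCH37. Buffer or medium: pH 7.4 Tris-HCl (50 mM) with ovalbumin, ATP-MgCl2, DTT. Incubation: 30 min preincubation with enzyme, 25 min cleavage at room temperature. Measured by: fluorescence, ex 355 nm, em 460 nm. Read-out basis: percent inhibition. Control set: wells without proteasome as full block, compound-free enzyme plus substrate as uninhibited.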
An asterisk follows results filed as active. Shown are actives, neighbours in structure and some others; about 3.6% of the full set was active somewhere.

Results for COCc1nnc(NC(=O)c2ccc(S(=O)(=O)N3CCCc4ccccc43)cc2)o1 ?
ATG4B inhibitor: -10; GRIN3A LBD mod: -5; NadD inh: 11; SENP1 FRET inh: 2; UCH37 inh: 0

How did NS(=O)(=O)c1ccc(N=Nc2c(=O)[nH]n3c(=O)c4c([nH]c23)CCCC4)cc1 do in these assays?
ATG4B inhibitor: -9; GRIN3A LBD mod: -1; NadD inh: 1; SENP1 FRET inh: 2; UCH37 inh: 21*

How did Oc1ccc(N2CCN(CC(O)c3ccccc3)CC2)cc1 (stereo not given) do in these assays?
ATG4B inhibitor: -7; GRIN3A LBD mod: 32*; NadD inh: -3; SENP1 FRET inh: 0; UCH37 inh: 5

What do the screens show for `COc1ccc(C(C)=NNC(=O)CNC(=O)c2cccs2)cc1`?
UCH37 inh: 1

What do the screens show for `Fc1ccc(-c2nc(-c3cccs3)[nH]c2-c2ccc(F)cc2)cc1`?
ATG4B inhibitor: 38; GRIN3A LBD mod: 19*; NadD inh: 9; SENP1 FRET inh: 16; UCH37 inh: -103

What do the screens show for `CCOc1ccc2nc(N/C(N)=N/C(=S)Nc3cccc(C)c3)nc(C)c2c1`?
ATG4B inhibitor: 3; GRIN3A LBD mod: 23*; NadD inh: 19; SENP1 FRET inh: -4; UCH37 inh: 2

What do the screens show for `Cc1nonc1C(=O)NN=Cc1ccncc1`?
UCH37 inh: 2

What do the screens show for `Cc1ccc(Nc2nc(N/N=C/c3c[nH]c4ccccc34)nc(N3CCOCC3)n2)cc1`?
ATG4B inhibitor: 4; GRIN3A LBD mod: 29*; NadD inh: 15; SENP1 FRET inh: -8

Results for CCN(Cc1ccccc1)c1ccc(/C=N/NS(=O)(=O)c2ccc(C)c([N+](=O)[O-])c2)cc1 ?
ATG4B inhibitor: -3; GRIN3A LBD mod: 18*; NadD inh: 12; SENP1 FRET inh: -2

How did O=C(CSc1nc2ccccc2s1)NN=Cc1cc([N+](=O)[O-])ccc1O do in these assays?
UCH37 inh: 7

How did COc1ccc(C=NNC(=O)CN(Cc2ccccc2)S(=O)(=O)c2ccc3c(c2)OCCO3)cc1 do in these assays?
UCH37 inh: 1

Results for CC(C)Oc1cc(NC(=O)CS(=O)CC(=O)N(C)C)c(Cl)cc1Cl (stereo not given) ?
ATG4B inhibitor: 8; GRIN3A LBD mod: -2; NadD inh: -7; SENP1 FRET inh: -1; UCH37 inh: 5

What do the screens show for `COc1ccc(S(=O)(=O)N2CCN(Cc3cccc(OC)c3)CC2)cc1`?
ATG4B inhibitor: -5; GRIN3A LBD mod: -1; NadD inh: -3; SENP1 FRET inh: -1; UCH37 inh: 3

What do the screens show for `COC(=O)c1c(O)cc(C(C)(C)C)n(-c2ccccc2)c1=O`?
ATG4B inhibitor: -2; GRIN3A LBD mod: 18*; NadD inh: -1; SENP1 FRET inh: 3; UCH37 inh: 6

Results for COc1ccc(N2C(=O)CC(N(CCc3ccc(S(N)(=O)=O)cc3)C(=S)Nc3ccccc3)C2=O)cc1 (stereo not given) ?
ATG4B inhibitor: -7; GRIN3A LBD mod: 5; NadD inh: -3; SENP1 FRET inh: 0; UCH37 inh: 6

What do the screens show for `CCOc1ccc(C=NNC(=O)Cn2ccnc2C)cc1`?
UCH37 inh: 3

How did Cc1cc(C)cc(NC(=S)NCCSc2ccc(Cl)cc2)c1 do in these assays?
ATG4B inhibitor: 9; GRIN3A LBD mod: 13*; NadD inh: 3; SENP1 FRET inh: 3; UCH37 inh: 1

Results for CCC(C)c1ccccc1OCCCCN1CCCC1 (stereo not given) ?
ATG4B inhibitor: -5; GRIN3A LBD mod: 1; NadD inh: -5; SENP1 FRET inh: 0; UCH37 inh: 31*

Results for Cc1ccc(NC(=S)Nc2ccc3cn[nH]c3c2)cc1 ?
ATG4B inhibitor: 4; GRIN3A LBD mod: 19*; NadD inh: 5; SENP1 FRET inh: -6; UCH37 inh: 6

How did COc1ccc(Cl)c(NC(=O)Cn2nnc(-c3ccccc3N)n2)c1 do in these assays?
ATG4B inhibitor: -10; GRIN3A LBD mod: 2; NadD inh: 0; SENP1 FRET inh: 3; UCH37 inh: 1

How did COc1cc(C(=O)N/N=C/c2ccc(OC(=O)c3ccccc3Cl)cc2)ccc1O do in these assays?
ATG4B inhibitor: 4; GRIN3A LBD mod: 26*; NadD inh: 6; SENP1 FRET inh: 2

What do the screens show for `Cc1cc(C(=O)NN=Cc2ccccc2[N+](=O)[O-])c(C)o1`?
UCH37 inh: 6

How did C=CCn1cnc2c(c1=O)c1nc3ccccc3nc1n2/N=C/c1cccc(OC)c1 do in these assays?
ATG4B inhibitor: 0; GRIN3A LBD mod: 11*; NadD inh: -8; SENP1 FRET inh: 1

Results for Cc1ccc(CN2CCN(C(=O)C3CCCO3)CC2)cc1 (stereo not given) ?
ATG4B inhibitor: -3; GRIN3A LBD mod: -1; NadD inh: -6; SENP1 FRET inh: -2; UCH37 inh: 1

How did COc1ccc(C(=O)N2CCN(Cc3cn[nH]c3-c3ccc(OC)cc3F)CC2)cc1 do in these assays?
ATG4B inhibitor: 15; GRIN3A LBD mod: 48*; NadD inh: -5; SENP1 FRET inh: 0; UCH37 inh: 3

What do the screens show for `C=CCn1c(N=Cc2ccc(N(C)C)cc2)nc2ccccc21`?
UCH37 inh: 4

Results for Cc1ccccc1NCC(=O)NN=Cc1c(C)c(C(=O)c2ccc(Cl)cc2)n2ccccc12 ?
UCH37 inh: 5

What do the screens show for `COc1cc(C=NN2C(=O)CSC2=S)ccc1O`?
UCH37 inh: 12

How did CC(=O)c1c(C)[nH]c(C(=O)Nc2nc(-c3ccc(Cl)cc3)cs2)c1C do in these assays?
ATG4B inhibitor: -11; GRIN3A LBD mod: -4; NadD inh: 9; SENP1 FRET inh: 1; UCH37 inh: 2

What do the screens show for `O=C(CC1SC(=O)N(c2ccccc2)C1=O)Nc1ccc(Br)cc1` (stereo not given)?
ATG4B inhibitor: -8; GRIN3A LBD mod: 30*; NadD inh: -5; SENP1 FRET inh: 4; UCH37 inh: 4

How did CC(C)c1c(C(=O)N/N=C/c2ccc(OCc3ccc(F)cc3)cc2)nnn1-c1nonc1N do in these assays?
ATG4B inhibitor: 3; GRIN3A LBD mod: 29*; NadD inh: 13; SENP1 FRET inh: 1

Results for COc1ccc(OC)c2[nH]c(C(=O)NN=Cc3ccccc3O)cc12 ?
UCH37 inh: -12

Results for CC(C)(C)c1ccc(C=NNC(=O)Cc2c[nH]c3ccccc23)cc1 ?
UCH37 inh: 1

Results for O=C(CSc1nc2ccc([N+](=O)[O-])cc2[nH]1)NC1CCCC1 ?
ATG4B inhibitor: -9; GRIN3A LBD mod: -1; NadD inh: -2; SENP1 FRET inh: 0; UCH37 inh: 10

What do the screens show for `O=[N+]([O-])c1cc(S(=O)(=O)N=C(c2ccccc2)N2CCOCC2)ccc1Cl`?
UCH37 inh: 0

How did O=C(O)c1cc2nc3c(c(C(F)(F)F)n2n1)CCc1ccccc1-3 do in these assays?
ATG4B inhibitor: -1; GRIN3A LBD mod: 11*; NadD inh: -5; SENP1 FRET inh: -2; UCH37 inh: 5

Results for NS(=O)(=O)c1cccc(NC(=O)COC(=O)c2ccccc2C(=O)c2ccccc2)c1 ?
ATG4B inhibitor: -27; GRIN3A LBD mod: 0; NadD inh: -1; SENP1 FRET inh: 0; UCH37 inh: 1
